{"data": "Measured values gathered from unrelated publications", "BCHE": "Cholinesterase (BCHE, Homo sapiens, UniProt P06276)", "CHRM5": "Muscarinic acetylcholine receptor M5 (CHRM5, Homo sapiens, UniProt P08912)", "TPR": "Trypanothione reductase (TPR, Trypanosoma cruzi, UniProt P28593)", "note": "Lines come from different studies, so protocols differ. pEC50, pIC50, pKd, pKi: −log10 of the molar value."}
{"Compound": "[O-]/[N+](=C\\c1ccc2cccc(O)c2n1)Cc1ccccc1", "target": "BCHE", "assay": "enzyme activity, inhibitor", "setting": "pH 7", "quantity": "pKi", "result": 8.37}
{"Compound": "CC(C)C(Nc1nc(Cl)nc2c1ncn2[C@H]1[C@H](O)[C@H](O)[C@]2(CO)C[C@H]12)C(C)C", "target": "CHRM5", "assay": "ligand displacement, radioligand", "quantity": "pKi", "result": "< 5.20"}
{"Compound": "CCCCc1cc2cc(-n3nc(C)c4c3CC(C)(C)CC4=O)cc(N[C@H]3CC[C@H](O)CC3)c2c(=O)[nH]1", "target": "Heat shock protein HSP 90-beta (HSP90AB1, Homo sapiens, UniProt P08238)", "assay": "ligand displacement, FP", "quantity": "pIC50", "result": 6.73}
{"Compound": "Nc1c2c(nc3ccccc13)CCCC2", "target": "Ribosyldihydronicotinamide dehydrogenase [quinone] (NQO2, Homo sapiens, UniProt P16083)", "assay": "enzyme activity, inhibitor, absorbance", "quantity": "pIC50", "result": 5.52}
{"Compound": "Cc1cc(C)c2[nH]c(=O)c(CN(CCO)C(=S)Nc3ccc(O)cc3)cc2c1", "target": "Beta-glucuronidase (uidA, Escherichia coli, UniProt P05804)", "assay": "enzyme activity, inhibitor", "quantity": "pEC50", "result": 5.35}
{"Compound": "CSCC[C@H](NC(=O)[C@H](CC(C)C)NC(=O)[C@H](Cc1cnc[nH]1)NC(=O)CNC(=O)[C@@H](NC(=O)[C@H](C)NC(=O)[C@H](Cc1c[nH]c2ccccc12)NC(=O)[C@H](CCC(N)=O)NC(=O)[C@H](CC(N)=O)NC(=O)CNC(=O)[C@H](CC(C)C)NC(=O)[C@H](CCCN=C(N)N)NC(=O)[C@H](CCC(N)=O)NC(=O)[C@@H]1CCC(=O)N1)C(C)C)C(N)=O", "target": "Bombesin receptor subtype-3 (Brs3, Mus musculus, UniProt O54798)", "assay": "calcium signal, agonist, fluorescence", "quantity": "pEC50", "result": "< 5.00"}
{"Compound": "OC[C@H]1O[C@H]([S-])[C@H](O)[C@@H](O)[C@@H]1O.[Au+]", "target": "Tyrosine-protein phosphatase non-receptor type 12 (PTPN12, Homo sapiens, UniProt Q05209)", "assay": "enzyme activity, inhibitor, fluorescence", "quantity": "pIC50", "result": 5.10}
{"Compound": "c1ccc2c(c1)CCc1ccccc1C2OCCN1CCNCC1", "target": "TPR", "assay": "enzyme activity, inhibitor, absorbance", "quantity": "pIC50", "result": 4.29}
{"Compound": "CC(C)C[C@H](NC(=O)[C@H](Cc1ccccc1)NC(=O)c1cnccn1)B(O)O", "target": "Plasma kallikrein (KLKB1, Homo sapiens, UniProt P03952)", "assay": "enzyme activity, inhibitor", "quantity": "pIC50", "result": 5.70}
{"Compound": "C=CCn1c2cc(OC(=O)CCCCN3CCN(Cc4cccc(C)c4)CC3)ccc2c2ccnc(C)c21", "target": "BCHE", "assay": "enzyme activity, inhibitor, Ellman", "quantity": "pIC50", "result": 6.60}
{"Compound": "O=c1c2ccccc2[se]n1-c1ccccc1", "target": "TPR", "assay": "enzyme activity, inhibitor, absorbance", "quantity": "pIC50", "result": 5.87}
{"Compound": "C[C@H](N)Cn1ncc2ccc3c(c21)CCCO3", "target": "Serotonin 4 (5-HT4) receptor (Sus scrofa, UniProt Q6Q253)", "assay": "ligand displacement, radioligand", "quantity": "pIC50", "result": 4.52}
{"Compound": "O=C(O)c1ccccc1-c1c2cc(Br)c(=O)cc-2oc2[c]([Hg+])c(O)c(Br)cc12", "target": "Proteinase K (PROK, Engyodontium album, UniProt P06873)", "assay": "binding, ITC", "quantity": "pKd", "result": "~2.52"}
{"Compound": "CC(C)(C)[C@H](Nc1nc(Cl)nc2c1ncn2[C@H]1[C@H](O)[C@H](O)[C@]2(CO)C[C@H]12)C1CC1", "target": "CHRM5", "assay": "ligand displacement, radioligand", "quantity": "pKi", "result": "< 5.21"}
{"Compound": "CSCC[C@H](NC(=O)[C@H](CCC(N)=O)NC(=O)[C@H](C)NC(=O)[C@H](CO)NC(=O)[C@@H](N)CO)C(=O)N[C@@H](CC(N)=O)C(=O)N[C@@H](CC(C)C)C(=O)N[C@@H](CC(N)=O)C(=O)N[C@H](C(=O)N[C@@H](Cc1ccccc1)C(=O)N[C@@H](CC(C)C)C(=O)N[C@@H](CC(N)=O)C(=O)O)[C@@H](C)O", "target": "1-deoxy-D-xylulose 5-phosphate reductoisomerase (Escherichia coli K-12, UniProt P45568)", "assay": "enzyme activity, inhibitor, absorbance", "setting": "with preincubation", "quantity": "pIC50", "result": 3.58}
